ChEMBL document CHEMBL4339192, “De Novo Designed Amphipathic α-Helical Antimicrobial Peptides Incorporating Dab and Dap Residues on the Polar Face To Treat the Gram-Negative Pathogen, Acinetobacter baumannii” (J Med Chem, 2019)
≈ marks a conversion by molar mass, not a printed value. Where a SMILES comes first, the peptide text is derived from it. [ ]: non-standard residue; d: D form. Dab = NCC[C@H](N)C(=O)O

Tests used:
[1] = Therapeutic index, ratio of HC50 for human RBC to MIC for polymyxin B/colistin-resistant Acinetobacter baumannii M89952; assay type: toxicity; details: human red blood cells, read-out: TI
Method in brief: (§1)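 T.I. = HC50/MIC. For HC50, peptide (quantified by amino acid analysis) was two-fold serially diluted over 12 concentrations up to 1000 μg/mL. It was incubated with 1% fresh human erythrocytes in PBS, pH 7.4, for 18 h at 37 °C. After 800g centrifugation, hemoglobin was read at 570 nm against water (100%) and no-peptide (0%) controls. HC50 came from a lysis-versus-concentration plot, average of 3 replicates.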

Acinetobacter baumannii [2] = experiment: Antibacterial activity against Acinetobacter baumannii isolate 1035794 measured after 24 hrs by microtiter dilution method; assay type: functional; details: isolate 1035794, 24 h
Method in brief: (§2)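 Broth microdilution in Mueller-Hinton (MH) medium. […] Plates were incubated 24 h at 37 °C. MIC was the lowest peptide concentration that inhibited growth, based on three sets of replicates.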

Acinetobacter baumannii [3] = experiment: Antibacterial activity against Acinetobacter baumannii isolate 1021371 measured after 24 hrs by microtiter dilution method; assay type: functional; details: isolate 1021371, 24 h; method in brief: as §2
[4] = Therapeutic index, ratio of HC50 for human RBC to MIC for polymyxin B/colistin-resistant Acinetobacter baumannii M89941; assay type: toxicity; details: human red blood cells, read-out: TI; method in brief: as §1
Acinetobacter baumannii [5] = experiment: Antibacterial activity against Acinetobacter baumannii isolate 981650 measured after 24 hrs by microtiter dilution method; assay type: functional; details: isolate 981650, 24 h; method in brief: as §2
Acinetobacter baumannii [6] = experiment: Antibacterial activity against Acinetobacter baumannii isolate 1018887 measured after 24 hrs by microtiter dilution method; assay type: functional; details: isolate 1018887, 24 h; method in brief: as §2
Acinetobacter baumannii [7] = experiment: Antibacterial activity against Acinetobacter baumannii isolate 1010245 measured after 24 hrs by microtiter dilution method; assay type: functional; details: isolate 1010245, 24 h; method in brief: as §2
[8] = Therapeutic index, ratio of HC50 for human RBC to MIC for polymyxin B/colistin-resistant Acinetobacter baumannii M89963; assay type: toxicity; details: human red blood cells, read-out: TI; method in brief: as §1
Acinetobacter baumannii [9] = experiment: Antibacterial activity against polymyxin B/colistin-resistant Acinetobacter baumannii M89963 measured after 24 hrs by microtiter dilution method; assay type: functional; details: M89963, 24 h; method in brief: as §2
Acinetobacter baumannii [10] = experiment: Antibacterial activity against polymyxin B/colistin-resistant Acinetobacter baumannii M89953 measured after 24 hrs by microtiter dilution method; assay type: functional; details: M89953, 24 h; method in brief: as §2
Acinetobacter baumannii [11] = experiment: Antibacterial activity against Acinetobacter baumannii isolate 1002956 measured after 24 hrs by microtiter dilution method; assay type: functional; details: isolate 1002956, 24 h; method in brief: as §2
Acinetobacter baumannii [12] = experiment: Antibacterial activity against Acinetobacter baumannii isolate 1017395 measured after 24 hrs by microtiter dilution method; assay type: functional; details: isolate 1017395, 24 h; method in brief: as §2
[13] = Therapeutic index, ratio of HC50 for human RBC to MIC for polymyxin B/colistin-resistant Acinetobacter baumannii M89951; assay type: toxicity; details: human red blood cells, read-out: TI; method in brief: as §1
[14] = Therapeutic index, ratio of HC50 for human RBC to MIC for polymyxin B/colistin-resistant Acinetobacter baumannii M89955; assay type: toxicity; details: human red blood cells, read-out: TI; method in brief: as §1
Acinetobacter baumannii [15] = experiment: Antibacterial activity against polymyxin B/colistin-resistant Acinetobacter baumannii M89951 measured after 24 hrs by microtiter dilution method; assay type: functional; details: M89951, 24 h; method in brief: as §2
Acinetobacter baumannii [16] = experiment: Antibacterial activity against polymyxin B/colistin-resistant Acinetobacter baumannii M89941 measured after 24 hrs by microtiter dilution method; assay type: functional; details: M89941, 24 h; method in brief: as §2
Acinetobacter baumannii [17] = experiment: Antibacterial activity against Acinetobacter baumannii isolate 963618 measured after 24 hrs by microtiter dilution method; assay type: functional; details: isolate 963618, 24 h; method in brief: as §2
Acinetobacter baumannii [18] = experiment: Antibacterial activity against Acinetobacter baumannii isolate 968886 measured after 24 hrs by microtiter dilution method; assay type: functional; details: isolate 968886, 24 h; method in brief: as §2
Acinetobacter baumannii [19] = experiment: Antibacterial activity against Acinetobacter baumannii isolate 964304 measured after 24 hrs by microtiter dilution method; assay type: functional; details: isolate 964304, 24 h; method in brief: as §2
Acinetobacter baumannii [20] = experiment: Antibacterial activity against Acinetobacter baumannii 649 measured after 24 hrs in presence of 25% human serum by microtiter dilution method; assay type: functional; details: Acinetobacter baumannii, 649, 24 h
Method in brief: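 Blood strain 649 was tested by MH broth microdilution with and without 25% (v/v) human serum added to the medium. The test used a final inoculum of 5 × 10^5 cfu/mL and incubation at 37 °C. The ratio is the MIC in serum over the MIC in MH alone.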

Acinetobacter baumannii [21] = experiment: Antibacterial activity against Acinetobacter baumannii isolate 1035166 measured after 24 hrs by microtiter dilution method; assay type: functional; details: isolate 1035166, 24 h; method in brief: as §2
Acinetobacter baumannii [22] = experiment: Antibacterial activity against Acinetobacter baumannii isolate 1010282 measured after 24 hrs by microtiter dilution method; assay type: functional; details: isolate 1010282, 24 h; method in brief: as §2
Acinetobacter baumannii [23] = experiment: Antibacterial activity against polymyxin B/colistin-resistant Acinetobacter baumannii M89952 measured after 24 hrs by microtiter dilution method; assay type: functional; details: M89952, 24 h; method in brief: as §2
Acinetobacter baumannii [24] = experiment: Antibacterial activity against Acinetobacter baumannii 649 measured after 24 hrs by microtiter dilution method; assay type: functional; details: Acinetobacter baumannii, 649, 24 h; method in brief: as §2
Acinetobacter baumannii [25] = experiment: Antibacterial activity against Acinetobacter baumannii isolate 1007660 measured after 24 hrs by microtiter dilution method; assay type: functional; details: isolate 1007660, 24 h; method in brief: as §2
Acinetobacter baumannii [26] = experiment: Antibacterial activity against Acinetobacter baumannii isolate 977751 measured after 24 hrs by microtiter dilution method; assay type: functional; details: isolate 977751, 24 h; method in brief: as §2
Acinetobacter baumannii [27] = experiment: Antibacterial activity against Acinetobacter baumannii isolate 961997 measured after 24 hrs by microtiter dilution method; assay type: functional; details: isolate 961997, 24 h; method in brief: as §2
Acinetobacter baumannii [28] = experiment: Antibacterial activity against Acinetobacter baumannii isolate 1001611 measured after 24 hrs by microtiter dilution method; assay type: functional; details: isolate 1001611, 24 h; method in brief: as §2
Acinetobacter baumannii [29] = experiment: Antibacterial activity against polymyxin B/colistin-resistant Acinetobacter baumannii M89949 measured after 24 hrs by microtiter dilution method; assay type: functional; details: M89949, 24 h; method in brief: as §2
[30] = Therapeutic index, ratio of HC50 for human RBC to MIC for polymyxin B/colistin-resistant Acinetobacter baumannii M89949; assay type: toxicity; details: human red blood cells, read-out: TI; method in brief: as §1
Acinetobacter baumannii [31] = experiment: Antibacterial activity against Acinetobacter baumannii isolate 9383370 measured after 24 hrs by microtiter dilution method; assay type: functional; details: isolate 9383370, 24 h; method in brief: as §2
Acinetobacter baumannii [32] = experiment: Antibacterial activity against Acinetobacter baumannii isolate 963659 measured after 24 hrs by microtiter dilution method; assay type: functional; details: isolate 963659, 24 h; method in brief: as §2
[33] = Hemolytic activity against human RBC measured after 18 hrs by spectrophotometric method; assay type: ADME, cell-based, Erythrocyte; details: human red blood cells (erythrocytes)
Method in brief: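 Peptide (amount by amino acid analysis), two-fold serial dilutions at 12 concentrations up to 1000 μg/mL, with 1% human erythrocytes in PBS pH 7.4, 37 °C, 18 h. Unlysed cells removed by centrifugation (800g); hemoglobin read at 570 nm. Water-lysed cells = 100%, no-peptide cells = 0%. HC50 from plot of % lysis vs concentration (μM), average of 3 replicates.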

[34] = Therapeutic index, ratio of HC50 for human RBC to MIC for polymyxin B/colistin-resistant Acinetobacter baumannii M89953; assay type: toxicity; details: human red blood cells, read-out: TI; method in brief: as §1
Acinetobacter baumannii [35] = experiment: Antibacterial activity against Acinetobacter baumannii isolate 952654 measured after 24 hrs by microtiter dilution method; assay type: functional; details: isolate 952654, 24 h; method in brief: as §2
Acinetobacter baumannii [36] = experiment: Antibacterial activity against polymyxin B/colistin-resistant Acinetobacter baumannii M89955 measured after 24 hrs by microtiter dilution method; assay type: functional; details: M89955, 24 h; method in brief: as §2
Acinetobacter baumannii [37] = experiment: Antibacterial activity against Acinetobacter baumannii isolate 965463 measured after 24 hrs by microtiter dilution method; assay type: functional; details: isolate 965463, 24 h; method in brief: as §2

Molecule `CC(=O)N[C@H](CCCCN)C(=O)N[C@H](CC(C)C)C(=O)N[C@@H](CCN)C(=O)N[C@H](CO)C(=O)N[C@H](CC(C)C)C(=O)N[C@H](CC(C)C)C(=O)N[C@@H](CCN)C(=O)N[C@@H](C(=O)N[C@H](CC(C)C)C(=O)N[C@H](CO)C(=O)N[C@@H](CCN)C(=O)N[C@H](C)C(=O)N[C@H](CCCCN)C(=O)N[C@H](C)C(=O)N[C@H](C)C(=O)N[C@H](CCCCN)C(=O)N[C@H](CC(C)C)C(=O)N[C@@H](CCN)C(=O)N[C@@H](C(=O)N[C@H](CC(C)C)C(=O)N[C@H](CC(C)C)C(=O)N[C@@H](CCN)C(=O)N[C@H](C)C(=O)N[C@H](CC(C)C)C(=O)N[C@H](CO)C(=O)N[C@H](CO)C(N)=O)[C@H](C)O)[C@H](C)O` (Ac-[dK][dL][Dab][dS][dL][dL][Dab][dT][dL][dS][Dab][dA][dK][dA][dA][dK][dL][Dab][dT][dL][dL][Dab][dA][dL][dS][dS]-NH2) has a selectivity ratio [1] greater than 1010, an MIC (Acinetobacter baumannii [2]) of 0.7 µM (≈ 1.88 µg/mL) and an MIC (Acinetobacter baumannii [3]) of 0.4 µM (≈ 1.07 µg/mL). For the same molecule, the selectivity ratio [4] was greater than 1010, the MIC (Acinetobacter baumannii [5]) was 0.4 µM (≈ 1.07 µg/mL) and the MIC (Acinetobacter baumannii [6]) was 0.7 µM (≈ 1.88 µg/mL). The MIC (Acinetobacter baumannii [7]) was 0.4 µM (≈ 1.07 µg/mL), the selectivity ratio [8] was greater than 1010 and the MIC (Acinetobacter baumannii [9]) was 0.7 µM (≈ 1.88 µg/mL). For the same molecule, the MIC (Acinetobacter baumannii [10]) was 1.4 µM (≈ 3.76 µg/mL), the MIC (Acinetobacter baumannii [11]) was 0.4 µM (≈ 1.07 µg/mL) and the MIC (Acinetobacter baumannii [12]) was 0.7 µM (≈ 1.88 µg/mL). The selectivity ratio [13] was greater than 1010, the selectivity ratio [14] was greater than 1010 and the MIC (Acinetobacter baumannii [15]) was 0.7 µM (≈ 1.88 µg/mL). For the same molecule, the MIC (Acinetobacter baumannii [16]) was 0.4 µM (≈ 1.07 µg/mL), the MIC (Acinetobacter baumannii [17]) was 0.4 µM (≈ 1.07 µg/mL) and the MIC (Acinetobacter baumannii [18]) was 0.7 µM (≈ 1.88 µg/mL). For the same molecule, the MIC (Acinetobacter baumannii [19]) was 0.7 µM (≈ 1.88 µg/mL), the MIC (Acinetobacter baumannii [20]) was 0.7 µM and the MIC (Acinetobacter baumannii [21]) was 0.7 µM (≈ 1.88 µg/mL). The MIC (Acinetobacter baumannii [22]) was 0.7 µM (≈ 1.88 µg/mL), the MIC (Acinetobacter baumannii [23]) was 0.7 µM (≈ 1.88 µg/mL) and the MIC (Acinetobacter baumannii [24]) was 0.4 µM (≈ 1.07 µg/mL). For the same molecule, the MIC (Acinetobacter baumannii [25]) was 0.4 µM (≈ 1.07 µg/mL), the MIC (Acinetobacter baumannii [26]) was 0.7 µM (≈ 1.88 µg/mL) and the MIC (Acinetobacter baumannii [27]) was 1.5 µM (≈ 4.03 µg/mL). For the same molecule, the MIC (Acinetobacter baumannii [28]) was 0.4 µM (≈ 1.07 µg/mL), the MIC (Acinetobacter baumannii [29]) was 0.7 µM (≈ 1.88 µg/mL) and the selectivity ratio [30] was greater than 1010. For the same molecule, the MIC (Acinetobacter baumannii [31]) was 0.7 µM (≈ 1.88 µg/mL), the MIC (Acinetobacter baumannii [32]) was 0.7 µM (≈ 1.88 µg/mL) and the HC50 at 18 h [33] was greater than 708 µM. It also gave a selectivity ratio [34] greater than 1010, an MIC (Acinetobacter baumannii [35]) of 0.4 µM (≈ 1.07 µg/mL) and an MIC (Acinetobacter baumannii [36]) of 0.7 µM (≈ 1.88 µg/mL). The MIC (Acinetobacter baumannii [37]) was 0.7 µM (≈ 1.88 µg/mL).
